Here are results for five compounds from ChEMBL document CHEMBL1137448, “Structure-activity studies on diphenylpyrazine derivatives: a novel class of prostacyclin receptor agonists” (Bioorg Med Chem, 2007).

Data set [1] deals with Plasma. As to the kind of experiment: Inhibition of ADP-induced platelet aggregation in human platelet rich plasma.
The nature of data set [2]: Half life in Sprague-Dawley rat at 3 mg/kg, iv. It counts as ADME, organism-based. Further details: dose 3 mg/kg, route intravenous. The note with it: in vivo. In short, it runs like this: (§1)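 Animals were acclimatized (rats >1 week, dogs and monkeys >3 weeks) at 21–25 °C and 45–65% humidity, and were not fasted. Dosing was iv or oral to groups of three. Venous blood was sampled predose and at 5, 15 and 30 min and 1–24 h into heparin. Plasma was spun at 3000 rpm for 15 min at 4 °C and analysed by LC-MS (APCI/ESI positive, SIM/SRM). Values are mean ± SD, n=3.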

Data set [3] is described as follows: Half life in Beagle dog at 1 mg/kg, iv. It counts as ADME, organism-based, Canis lupus familiaris. Also noted: dose 1 mg/kg, route intravenous. The note with it: in vivo. In short, it runs like this:
(§2)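 Compound given iv or orally to non-fasted animals, groups of three; dogs and monkeys acclimatised over 3 weeks at 21–25 °C, 45–65% humidity. Venous blood drawn into heparinised tubes before dosing and at 5, 15, 30 min and 1, 2, 4, 6, 8, 10, 24 h; plasma by centrifugation (3000 rpm, 15 min, 4 °C), drug quantified by HPLC-MS in SIM or SRM mode; mean ± SD, n = 3.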

Data set [4] is described as follows: AUC in Sprague-Dawley rat at 3 mg/kg, iv. The conditions noted are these: plasma. Also noted: dose 3 mg/kg, route intravenous. It counts as ADME, organism-based. The method in brief:
(§3)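 Compound given iv or po to non-fasted groups of three animals (acclimatized ≥1 week rats, ≥3 weeks dogs; fed standard diets, 21–25 °C). Venous blood at predose, 5, 15, 30 min, 1, 2, 4, 6, 8, 10, 24 h into heparinized tubes; plasma by centrifugation (3000 rpm, 15 min, 4 °C); drug measured by LC-MS (APCI or ESI positive, SIM/SRM). Values mean ± SD, n = 3.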

The nature of data set [5]: AUC in Beagle dog at 1 mg/kg, iv. It counts as ADME, organism-based, Canis lupus familiaris. Further details: dose 1 mg/kg, route intravenous. The conditions noted are these: plasma. In short, it runs like this: as §3
A short description of data set [6]: Tmax in Sprague-Dawley rat at 10 mg/kg, po. Format: ADME, organism-based. Also noted: dose 10 mg/kg, route oral. The note with it: in vivo. In short, it runs like this: as §1
Data set [7] is described as follows: Tmax in Beagle dog at 3 mg/kg, po. Format: ADME, organism-based, Canis lupus familiaris. Also noted: dose 3 mg/kg, route oral. The note with it: in vivo. In short, it runs like this:
as §1

Data set [8] can be described thus: Tmax in cynomolgus monkey at 1 mg/kg, po. The conditions noted are these: in vivo. Also noted: dose 1 mg/kg, route oral. Format: ADME, organism-based, Macaca fascicularis. In short, it runs like this: as §2
Data set [9] is described as follows: Cmax in Sprague-Dawley rat at 10 mg/kg, po. Format: ADME, organism-based. Also noted: dose 10 mg/kg, route oral. The note with it: in vivo. In short, it runs like this: as §1
Data set [10] in a line: Cmax in Beagle dog at 3 mg/kg, po. It counts as ADME, organism-based, Canis lupus familiaris. Further details: dose 3 mg/kg, route oral. The conditions noted are these: in vivo. In short, it runs like this: as §1
A short description of data set [11]: Cmax in cynomolgus monkey at 1 mg/kg, po. The note with it: in vivo. Also noted: dose 1 mg/kg, route oral. It counts as ADME, organism-based, Macaca fascicularis. In short, it runs like this:
as §2

The nature of data set [12]: Half life in Sprague-Dawley rat at 10 mg/kg, po. It counts as ADME, organism-based. Also noted: dose 10 mg/kg, route oral. The conditions noted are these: in vivo. The method in brief:
as §1

Data set [13] can be described thus: Half life in Beagle dog at 3 mg/kg, po. It counts as ADME, organism-based, Canis lupus familiaris. Further details: dose 3 mg/kg, route oral. The conditions noted are these: in vivo. The method in brief:
as §1

Data set [14] is described as follows: Half life in cynomolgus monkey at 1 mg/kg, po. The conditions noted are these: in vivo. Also noted: dose 1 mg/kg, route oral. It counts as ADME, organism-based, Macaca fascicularis. In short, it runs like this:
as §2

Data set [15] can be described thus: AUC in Sprague-Dawley rat at 10 mg/kg, po. Further details: dose 10 mg/kg, route oral. The note with it: plasma. It counts as ADME, organism-based. In short, it runs like this: as §3
Data set [16] in a line: AUC in Beagle dog at 3 mg/kg, po. Format: ADME, organism-based, Canis lupus familiaris. Further details: dose 3 mg/kg, route oral. The conditions noted are these: plasma. The method in brief:
as §3

Data set [17] in a line: AUC in cynomolgus monkey at 1 mg/kg, po. It counts as ADME, organism-based, Macaca fascicularis. Further details: dose 1 mg/kg, route oral. The conditions noted are these: plasma. The method in brief: as §1
Data set [18] in a line: Oral bioavailability in Sprague-Dawley rat at 10 mg/kg. It counts as ADME, organism-based. The note with it: in vivo. The method in brief: as §1
The nature of data set [19]: Oral bioavailability in Beagle dog at 3 mg/kg. It counts as ADME, organism-based, Canis lupus familiaris. The conditions noted are these: in vivo. The method in brief: as §1

Compound `CC#CCC(C)[C@H](O)/C=C/[C@@H]1[C@H]2C/C(=C/CCCC(=O)O)C[C@H]2C[C@H]1O` (stereo partly drawn) [ILOPROST] returned an IC50 in [1] of 5 nM.

`CC(C)N(CCCCOCC(=O)NS(C)(=O)=O)c1cnc(-c2ccccc2)c(-c2ccccc2)n1` [SELEXIPAG] came in with a concentration for half-maximal inhibition (IC50) in [1] of 6400 nM.

As for `CN(CCc1cccc(OCC(=O)O)c1)c1cnc(-c2ccccc2)c(-c2ccccc2)n1`, in data set [1], the IC50 worked out at 2000 nM.

In turn, `CC#CCC(C)[C@H](O)/C=C/[C@@H]1[C@H]2c3cccc(CCCC(=O)O)c3O[C@H]2C[C@H]1O` (stereo partly drawn) [BERAPROST SODIUM] gave a half-maximal inhibitory concentration (IC50) in data set [1] of 17 nM.

Take `CC(C)N(CCCCOCC(=O)O)c1cnc(-c2ccccc2)c(-c2ccccc2)n1`: the half-life is 4.9 h in [2]; 5.9 h in data set [3]; 3.6 h in [12]; 6.2 h in data set [13]; 5.6 h in data set [14]. The exposure (AUC) in data set [4] was found to be 5200 ng·h/mL; in [5], 72500 ng·h/mL; in data set [15], 17700 ng·h/mL; in data set [16], 176000 ng·h/mL; in data set [17], 650 ng·h/mL. The Tmax was determined as 0.8 h in data set [6], 0.8 h in [7] and 2.3 h in data set [8]. Besides, the values for the Cmax in data set [9], in [10] and in [11] were 1900 ng/mL, 14900 ng/mL and 110 ng/mL, respectively. Further, the bioavailability worked out at 102% in data set [18] and 80% in data set [19]. Moreover, inhibition in data set [1] was half-maximal at 200 nM (IC50).

For orientation: IC50 means the concentration that inhibits the measured activity by half. Usually half-life stands for how long it takes for the measured level to halve. As usually defined, the AUC is the area under the concentration-time curve, a measure of exposure. One may read the Tmax as the time from dosing to the highest level. Broadly, the Cmax is the maximum level reached in the sampled fluid or tissue.
